According to ChEMBL document CHEMBL1135607, “1-Benzyl-3-(5'-hydroxymethyl-2'-furyl)indazole (YC-1) derivatives as novel inhibitors against sodium nitroprusside-induced apoptosis” (2002):

Species: Rattus norvegicus
Experiment: Effect on the survival of rat aortic smooth muscle cells
Assay type: functional
Parameters: concentration or dose not given beside the values
How it was run: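 Rat aortic smooth muscle cells in culture, pretreated 30 min with test compound at 30 μM, then vehicle or sodium nitroprusside (1 mM) added for another 24 h. Viability read by MTT assay and TUNEL.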

Compound | Cell survival [%]
COc1ccc2c(-c3ccc(CO)o3)nn(Cc3ccccc3)c2c1 | 84.5
CCN(CC)Cc1ccc(-c2nn(Cc3ccccc3)c3ccccc23)o1 | 39.7
COCc1ccc(-c2nn(Cc3ccccc3)c3ccccc23)o1 | 93.2
Cc1ccc(-c2nn(Cc3ccccc3)c3ccccc23)o1 | 31.1
OCc1ccc(-c2nn(Cc3ccccc3)c3cc(F)ccc23)o1 | 83.3
COC(=O)c1ccc(-c2nn(Cc3ccccc3)c3ccccc23)o1 | 78
SODIUM NITROPRUSSIDE | 41.3
OCc1ccc(-c2nn(Cc3ccccc3)c3ccccc23)o1 | 94.7
OCc1ccc(-c2nn(-c3ccccc3)c3ccccc23)o1 | 93.9
CNCc1ccc(-c2nn(Cc3ccccc3)c3ccccc23)o1 | 57.2
OCc1ccc(-c2nn(Cc3ccccc3)c3cc4c(cc23)OCO4)o1 | 75.8
